Hits are enriched below; roughly 5.3% of the tested compounds scored in any of these assays.
NLRP3 yeast inh – NALP3 inhibition in yeast; Yeast reconstituted NLRP3/ASC/caspase-1, beta-gal luminescence, 24 h; AID 2825; 330,000 tested, 0.39% active; inhibition, % at 10 µM;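 active means inhibition of 50% or more; inactive means inhibition below 50%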
T cruzi repl – T. cruzi replication inhibition; T. cruzi beta-gal in NIH3T3, luminescence, 90 h; inhibition, % (no concentration beside the values); 300,000 tested, 1.4% active;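 active means mean inhibition across valid replicates above about 55%, limit read from the data; inconclusive means mean below that limit but half or more replicates reach it; inactive means mean below it, under half of replicates reach it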;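 further: signal also drops with host cell toxicity which is not excluded here; higher percent means less beta-gal luminescence so fewer parasites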
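Read-out: Parasite load inhibition, % | Test system: Mouse NIH/3T3 fibroblasts infected with β-gal-expressing T. cruzi Tulahuen C4 | Amount: 5,000 cells/well | Medium: DMEM, 2% fetal bovine serum | Signal: GalScreen β-gal luminescence, detergent lysis, 60 min | Timing: 3 h attach, ≥90 h co-culture | Also added: Tulahuen C4 trypomastigotes, 5000/well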
Mdm2 MdmX PPI – disrupts the human Mdm2-MdmX interaction | 330,000 tested, 3% active | AID 485346 | inhibition, % at 8 µM | O15151+Q00987 | SaOS-2 split-luciferase Mdm2/MdmX complementation, luminescence;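 active means inhibition of at least 50% at 8 µM in the primary screen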
Beta cell apopt – blocks beta cell apoptosis; AID 435005; 300,000 tested, 0.8% active; INS-1E cytokine-induced death, ATP luminescence, 48 h; percent of positive-control rescue, neutral wells zero; protection from apoptosis, % (no concentration beside the values);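 active means Every replicate reaches about 75%, or at least half do and their mean reaches it too, limit read from the data; inconclusive means At least half of replicates reach the limit but their mean does not; inactive means Under half of replicates reach the limit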;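 further: higher means more ATP so stronger rescue from cytokine killing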
CSC inhib – blocks cancer stem cells | inhibition, % at 7.5 µM | cancer stem cell-like cells viability, luminescence | 300,000 tested, 1.1% active; in the data active means inhibition above about 75%; inconclusive means no clear call, values can overlap the other calls; tested in HMLE shEcad cells
Calb FLC – C. albicans growth modulation with fluconazole; C. albicans CaCi-2 + fluconazole, Alamar Blue growth, 48 h; growth inhibition, % (no concentration beside the values); 300,000 tested, 0.57% active;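 active means growth inhibition above about 58% in most replicates, limit read from the data, passing the limit was not always enough; inconclusive means exactly half the replicates above a set limit; inactive means most replicates below a set limit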;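 further: all wells also contain fluconazole at 8 µg/ml as a sub-toxic cotreatment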
Numbers stand for hits.

O=C(NCc1cccnc1)c1ccc(-c2cccc(Cl)c2Cl)o1 was read as NLRP3 yeast inh inactive, T cruzi repl 57.9, Mdm2 MdmX PPI inactive, Beta cell apopt inactive, CSC inhib inactive and Calb FLC 61.2.
`Cc1csc(=O)n1CCC(=O)N(C)Cc1c(F)cccc1Cl` gave NLRP3 yeast inh inactive, Mdm2 MdmX PPI inactive, Beta cell apopt inactive and CSC inhib inactive.
`COc1cccc(OCC(O)CN2CCC(CN3C(=O)c4cccc5cccc(c45)C3=O)CC2)c1` (configuration not stated) gave NLRP3 yeast inh inactive, T cruzi repl 63, Mdm2 MdmX PPI inactive, Beta cell apopt inactive, CSC inhib inactive and Calb FLC inactive.
`CC(C)(C)c1cc(C(F)(F)F)c(C#N)c(=O)[nH]1` gave NLRP3 yeast inh inactive, T cruzi repl inactive, Mdm2 MdmX PPI inactive, Beta cell apopt inactive, CSC inhib inactive and Calb FLC inactive.
CCOC(=O)C1=C(C)N2C(=C(C#N)[C@@H]1c1ccc(C(=O)OC)cc1)SC[C@@]2(O)C(C)(C)C was read as NLRP3 yeast inh inactive, T cruzi repl inactive, Mdm2 MdmX PPI inactive, Beta cell apopt inactive, CSC inhib 82.0 and Calb FLC inactive.
Screening Cc1[nH][nH]c(=O)c1C(c1ccc(F)cc1)c1c(C)[nH][nH]c1=O returned NLRP3 yeast inh inactive, T cruzi repl inactive, Mdm2 MdmX PPI inactive, CSC inhib inactive and Calb FLC inactive.
S=c1[nH]nc(C2CCCCC2)n1/N=C/c1ccc(Br)s1 was read as NLRP3 yeast inh inactive, T cruzi repl inactive, Mdm2 MdmX PPI inactive, Beta cell apopt inactive, CSC inhib inactive and Calb FLC 89.6.
`COc1ccc2c(=O)c(C(=O)NCc3ccccc3)c[nH]c2c1` gave NLRP3 yeast inh inactive, T cruzi repl inactive, Mdm2 MdmX PPI inactive, Beta cell apopt inactive, CSC inhib inactive and Calb FLC inactive.
CCCn1c(NC(=O)c2ccc([N+](=O)[O-])o2)nc2ccccc21 was read as NLRP3 yeast inh inactive, T cruzi repl 58, Mdm2 MdmX PPI inactive, CSC inhib inactive and Calb FLC inactive.
Cc1c(C)c(C)c2[nH]c(-c3ccc4c(c3)OCO4)nc2c1C was read as NLRP3 yeast inh inactive, T cruzi repl 58.2, Mdm2 MdmX PPI inactive and Calb FLC inactive.
Cc1ccc(S(=O)(=O)N2CCC(C(=O)NNC(=O)c3ccccc3O)CC2)cc1 was read as NLRP3 yeast inh inactive, T cruzi repl inactive, Mdm2 MdmX PPI inactive, CSC inhib inactive and Calb FLC inactive.
`CCN(N=Nc1cccc([N+](=O)[O-])c1)c1cccc([N+](=O)[O-])c1` gave NLRP3 yeast inh inactive, T cruzi repl inactive, Mdm2 MdmX PPI inactive, Beta cell apopt inactive, CSC inhib inactive and Calb FLC inactive.
For O=C(NC1CCN(Cc2ccccc2)CC1)c1ccc(Cn2c(=S)[nH]c3ccc(N4CCOCC4)cc3c2=O)cc1 the results were NLRP3 yeast inh inactive, T cruzi repl 60, Mdm2 MdmX PPI inactive and Calb FLC inactive.
Cc1[nH]nc(-c2ccc(O)c(C)c2O)c1-c1cnn(-c2ccccc2)c1 was read as NLRP3 yeast inh inactive, T cruzi repl inactive, Mdm2 MdmX PPI inactive, Beta cell apopt inactive, CSC inhib inactive and Calb FLC 106.
Screening C=C(C)COc1ccc(-c2nc(N)ncc2-c2ccc(Cl)cc2)c(O)c1 returned NLRP3 yeast inh inactive, T cruzi repl inactive, Mdm2 MdmX PPI inactive, Beta cell apopt inactive, CSC inhib 103.8 and Calb FLC inactive.
COc1ccc(-c2nc(C#N)c(NC(C)C)o2)cc1 was read as NLRP3 yeast inh inactive, T cruzi repl inactive, Mdm2 MdmX PPI inactive and Calb FLC inactive.
`CCN(CC)C(=O)Cn1nnc(-c2ccc(C)o2)n1` gave NLRP3 yeast inh inactive, T cruzi repl inactive, Mdm2 MdmX PPI inactive, Beta cell apopt inactive, CSC inhib inactive and Calb FLC inactive.
COc1ccccc1NS(=O)(=O)c1ccc2oc(=S)[nH]c2c1 was read as NLRP3 yeast inh inactive, T cruzi repl inactive, Mdm2 MdmX PPI inactive, Beta cell apopt inactive, CSC inhib inactive and Calb FLC inactive.
`COc1cc(OC)cc(-c2c(-c3cccs3)c3cc(-c4ccn[nH]4)ccc3n2C)c1` gave NLRP3 yeast inh inactive, Mdm2 MdmX PPI inactive, Beta cell apopt inactive and CSC inhib 87.
Screening Cc1ccc(C2=CSC3=NNC4(CCCCC4)NN23)cc1 returned NLRP3 yeast inh inactive, T cruzi repl inactive, Mdm2 MdmX PPI inactive, Beta cell apopt inactive, CSC inhib inactive and Calb FLC 111.1.
For CN(CCc1ccccn1)Cc1ccc(Cl)cc1 the results were NLRP3 yeast inh inactive, T cruzi repl 56.2, Mdm2 MdmX PPI inactive, Beta cell apopt inactive, CSC inhib inactive and Calb FLC inactive.
Cc1nn(Cc2ccc(Cl)cc2)c(C)c1NC(=O)CCCn1nc([N+](=O)[O-])c(Cl)c1C was read as NLRP3 yeast inh inactive, T cruzi repl 56.8, Mdm2 MdmX PPI inactive, Beta cell apopt inactive, CSC inhib inactive and Calb FLC inactive.
Nc1ccc(O)c2c1C(=O)c1ccccc1C2=O was read as NLRP3 yeast inh inactive, T cruzi repl inactive, Mdm2 MdmX PPI inactive, Beta cell apopt inactive, CSC inhib inactive and Calb FLC inactive.
Screening COc1ccc(CN2CCCC(CO)(Cc3ccc(F)cc3)C2)cc1C (configuration not stated) returned NLRP3 yeast inh inactive, T cruzi repl 58, Mdm2 MdmX PPI inactive, CSC inhib inactive and Calb FLC inactive.
`CSCCC1NC2(C(=O)Nc3c(C)cc(Cl)cc32)[C@@H]2C(=O)N(C3CCCC3)C(=O)[C@H]12` (some centres not stated) gave NLRP3 yeast inh inactive, T cruzi repl inactive, Mdm2 MdmX PPI inactive, CSC inhib inactive and Calb FLC 84.
Screening O=C(N/N=C/c1ccccc1C(F)(F)F)c1ccc(O)cc1 returned NLRP3 yeast inh inactive, T cruzi repl inactive, Mdm2 MdmX PPI inactive, Beta cell apopt inactive, CSC inhib inactive and Calb FLC inactive.
Screening Cc1ccc(N=Cc2c(C)[nH]n(-c3nc4ccccc4[nH]3)c2=O)cc1 returned NLRP3 yeast inh inactive, T cruzi repl inactive, Mdm2 MdmX PPI inactive, Beta cell apopt 92, CSC inhib 95 and Calb FLC inactive.
For CC(NC(=O)COc1ccc(/C=N/NC(=O)C(=O)Nc2ccccc2Br)cc1)c1ccccc1 (configuration not stated) the results were NLRP3 yeast inh inactive, T cruzi repl inactive, Mdm2 MdmX PPI inactive, Beta cell apopt inactive, CSC inhib inactive and Calb FLC inactive.

Screening data deposited in PubChem BioAssay by several laboratories.
